Experimental data collected from several papers.
Compare with care: the assays were run in different laboratories.
Target: Ribosomal protein S6 kinase beta-1 (RPS6KB1, Homo sapiens, UniProt P23443)
Observed: enzyme activity
Action: inhibitor

| Structure (SMILES) | method | concentration | remaining activity [%] |
| --- | --- | --- | --- |
| CCN(CC)CCNC(=O)c1c(C)[nH]c(/C=C2\C(=O)Nc3ccc(F)cc32)c1C | – | 1 µM | 31 |
| CC(C)(O)[C@H]1CC[C@H](Nc2ccc3ncc(-c4cccc(C(F)(F)F)c4)n3n2)CC1 | – | 1 µM | 96.8 |
| Oc1cccc(-c2nc(N3CCOCC3)c3oc4ncccc4c3n2)c1 | – | 10 µM | 90 |
| Cc1ccc(Nc2nccc(N(C)c3ccc4c(C)n(C)nc4c3)n2)cc1S(N)(=O)=O | – | 0.5 µM | 96 |
| Cc1cnc(NC2CCOCC2)nc1-n1cnc(C(=O)NC(CN)c2cc(F)cc(Cl)c2)c1 (stereo not drawn) | radiometric | 1 µM | 71 |
| CC(C)(C)C(=O)c1sc(NC2CCCCC2)nc1N | – | 10 µM | 86 |
| Cn1c(=O)n(-c2ccc(C(C)(C)C#N)cc2)c2c3cc(-c4cnc5ccccc5c4)ccc3ncc21 | – | 10 µM | 109 |
| CC(C)(C)c1nc2c(s1)c1nc(N)ncc1c1ccc(NS(=O)(=O)c3c(F)cccc3F)c(F)c12 | radiometric | 1 µM | 87 |
| Nc1nc(NC2CCCCC2)sc1C(=O)c1ccccc1 | – | 10 µM | 78 |
| O=C(Nc1cnn(-c2csc(C(=O)NC3COC3)c2)c1)Nc1ccccc1Cl | – | 5 µM | 92.1 |
| Cc1[nH]c(/C=C2\C(=O)Nc3ccc(F)cc32)c(C)c1C(=O)N[C@H]1CCN(C(=O)N(C)C)C1 | – | 1 µM | 52 |
| COc1cc(Nc2cnc(C#N)c(O[C@H](C)CN(C)C)n2)ncc1-c1cnn(C)c1 | radiometric | 1 µM | 55 |
